Measurements from ChEMBL document CHEMBL1122306, “2-(Hydroxyphenyl)indoles: a new class of mammary tumor inhibiting compounds” (1983).
Values joined by “and” are separate entries in the source; they are usually repeats but may differ in a detail not shown here. Equal entries are not always repeated.

What was measured:
Rattus norvegicus [1] = assay: Percent complete remission of DMBA-induced hormone dependent mammary carcinoma in rats at 2 mg/kg in 9 animals; format: functional
How it was run: (§1)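 Sprague-Dawley rats bearing established DMBA-induced mammary carcinomas that arose 5–10 weeks after DMBA. Dosed sc as one daily dose Monday to Thursday and a double dose on Friday. Controls got vehicle alone. Tumor area was followed over treatment.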

Rattus norvegicus [2] = assay: Initial DMBA-induced hormone dependent mammary carcinoma tumors in rats at 6 mg/kg; format: functional; how it was run: as §1
Rattus norvegicus [3] = assay: Progressive DMBA-induced hormone dependent mammary carcinoma tumors in rats at 2 mg/kg in 9 animals; format: functional; how it was run: as §1
Rattus norvegicus [4] = assay: New tumor development in DMBA-induced hormone dependent mammary carcinoma in rats at 6 mg/kg; format: functional; how it was run: as §1
Rattus norvegicus [5] = assay: Change in body weight of DMBA-induced hormone dependent mammary carcinoma tumor bearing rats at 2 mg/kg after 7 day therapy in 9 animals; format: functional
Rattus norvegicus [6] = assay: Partial remission in DMBA-induced hormone dependent mammary carcinoma tumor bearing rats at 2 mg/kg in 9 animals; format: functional; how it was run: as §1
Rattus norvegicus [7] = assay: Static unchanged DMBA-induced hormone dependent mammary carcinoma tumors in rats at 2 mg/kg in 9 animals; format: functional; how it was run: as §1
Rattus norvegicus [8] = assay: Change in tumor area DMBA-induced hormone dependent mammary carcinoma tumor bearing rats at 2 mg/kg after 28 day therapy in 9 animals
[9] = biological target: T1, Estrogen receptor (Mus musculus) (UniProt O08537+P19785); assay: Percent inhibition in anti-uterotrophic assay in mice at 5 ug; format: functional
How it was run: (§2)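 Mice dosed sc on 3 consecutive days (dose per animal), together with […] estrone per animal per day. Uterus dry weight (mg)/body weight (g) × 100 was taken 24 h after the last injection, as mean ± SD of 10 animals. Significance by Wilcoxon–Mann–Whitney U test.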

[10] = biological target: T1, Estrogen receptor (Mus musculus); assay: Anti-estrogenic activity in mouse uterotrophic assay at 1 ug as uterus dry weight (mg)/body weight (g) *100; format: functional, tissue-based; how it was run: as §2
MDA-MB-231 [11] = assay: Inhibition of [3H]thymidine incorporation into hormone independent MDA-MB 231 human breast cancer cells at 1x10E-5 M; format: functional
How it was run: (§3)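 MDA-MB 231 cells grown in McCoy 5a with 10% newborn calf serum and gentamycin. Replicate plates were switched to 5% serum 1 h before the run. Compounds were added in Me2SO (final 0.1%). Read-out was [3H]thymidine incorporation into TCA-precipitable material.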

MDA-MB-231 [12] = assay: (§4) Inhibition of [3H]thymidine incorporation into hormone independent MDA-MB 231 human breast cancer cells at 1x10E-6M; format: functional; how it was run: as §3
MDA-MB-231 [13] = assay: Growth inhibition of hormone independent MDA-MB 231 human breast cancer cells at 1x10E-5 M
[14] = biological target: T1, Estrogen receptor (Mus musculus); assay: Percent inhibition in anti-uterotrophic assay in mice at 125 ug; format: functional; how it was run: as §2
[15] = biological target: T1, Estrogen receptor (Mus musculus); assay: Anti-estrogenic activity in mouse uterotrophic assay at 625 ug as uterus dry weight (mg)/body weight (g) *100; format: functional, tissue-based; how it was run: as §2
[16] = biological target: T1, Estrogen receptor (Mus musculus); assay: Percent inhibition in anti-uterotrophic assay in mice at 1 ug; format: functional; how it was run: as §2
[17] = biological target: T1, Estrogen receptor (Mus musculus); assay: Anti-estrogenic activity in mouse uterotrophic assay at 125 ug as uterus dry weight (mg)/body weight (g) *100; format: functional, tissue-based; how it was run: as §2
[18] = biological target: T1, Estrogen receptor (Mus musculus); assay: Percent inhibition in anti-uterotrophic assay in mice at 625 ug; format: functional; how it was run: as §2
[19] = biological target: T1, Estrogen receptor (Mus musculus); assay: Anti-estrogenic activity in mouse uterotrophic assay at 25 ug as uterus dry weight (mg)/body weight (g) *100; format: functional, tissue-based; how it was run: as §2
[20] = biological target: T1, Estrogen receptor (Mus musculus); assay: Percent inhibition in anti-uterotrophic assay in mice at 25 ug; format: functional; how it was run: as §2
[21] = biological target: T1, Estrogen receptor (Mus musculus); assay: Estrogenic activity in mouse uterotrophic assay at 5 ug as uterus dry weight (mg)/body weight (g) *100; format: functional, tissue-based
How it was run: (§5)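 Mouse uterotrophic test with the compound alone given sc on 3 consecutive days (dose per animal). Uterus dry weight (mg)/body weight (g) × 100 was measured 24 h after the last injection, as mean ± SD of 10 animals. Significance by Wilcoxon–Mann–Whitney U test.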

[22] = biological target: T1, Estrogen receptor (Mus musculus); assay: Anti-estrogenic activity in mouse uterotrophic assay at 5 ug as uterus dry weight (mg)/body weight (g) *100; format: functional, tissue-based; how it was run: as §2
Rattus norvegicus [23] = assay: Change in tumor area DMBA-induced hormone dependent mammary carcinoma tumor bearing rats at 2 mg/kg after 7 day therapy in 9 animals; format: functional; settings: in the assay text read “28 day” for “7 day”; how it was run: as §1
[24] = biological target: T1, Estrogen receptor (Mus musculus); assay: Estrogenic activity in mouse uterotrophic assay at 1 ug as uterus dry weight (mg)/body weight (g) *100; format: functional, tissue-based; how it was run: as §5
MDA-MB-231 [25] = assay: as §4; format: functional; how it was run: as §3; remark: listed apart in the source
[26] = biological target: T1, Estrogen receptor (Mus musculus); assay: Estrogenic activity in mouse uterotrophic assay at 625 ug as uterus dry weight (mg)/body weight (g) *100; format: functional, tissue-based; how it was run: as §5
[27] = biological target: T1, Estrogen receptor (Mus musculus); assay: Estrogenic activity in mouse uterotrophic assay at 125 ug as uterus dry weight (mg)/body weight (g) *100; format: functional, tissue-based; how it was run: as §5
[28] = biological target: T1, Estrogen receptor (Mus musculus); assay: Estrogenic activity in mouse uterotrophic assay at 25 ug as uterus dry weight (mg)/body weight (g) *100; format: functional, tissue-based; how it was run: as §5
MDA-MB-231 [29] = assay: Inhibition of [3H]thymidine incorporation into hormone independent MDA-MB 231 human breast cancer cells at 1*10^-5 M; format: functional; how it was run: as §3
MDA-MB-231 [30] = assay: (§6) Inhibition of [3H]thymidine incorporation into hormone independent MDA-MB 231 human breast cancer cells at 2x10E-6M; format: functional; how it was run: as §3
Rattus norvegicus [31] = assay: Initial DMBA-induced hormone dependent mammary carcinoma tumors in rats at 18 mg/kg; format: functional; how it was run: as §1
Rattus norvegicus [32] = assay: New tumor development in DMBA-induced hormone dependent mammary carcinoma in rats at 18 mg/kg; format: functional; how it was run: as §1
Rattus norvegicus [33] = assay: New tumor development in DMBA-induced hormone dependent mammary carcinoma in rats at 2 mg/kg; format: functional; how it was run: as §1
[34] = biological target: T1, Estrogen receptor (Mus musculus); assay: Anti-estrogenic activity in mouse uterotrophic assay at 0.04 ug as uterus dry weight (mg)/body weight (g) *100; format: functional, tissue-based; settings: in the assay text read “at 1 ug” for “at 0.04 ug”; how it was run: as §2
[35] = biological target: T1, Estrogen receptor (Mus musculus); assay: Estrogenic activity in mouse uterotrophic assay at 0.04 ug as uterus dry weight (mg)/body weight (g) *100; format: functional, tissue-based; how it was run: as §5
MDA-MB-231 [36] = assay: as §6; format: functional; how it was run: as §3; remark: listed apart in the source
[37] = biological target: T1, Estrogen receptor (Mus musculus); assay: Estrogenic activity in mouse uterotrophic assay at 0.2 ug as uterus dry weight (mg)/body weight (g) *100; format: functional, tissue-based; how it was run: as §5
Rattus norvegicus [38] = assay: Initial DMBA-induced hormone dependent mammary carcinoma tumors in rats at 2 mg/kg; format: functional; how it was run: as §1
[39] = biological target: T1, Estrogen receptor (Mus musculus); assay: Percent inhibition in anti-uterotrophic assay in mice at 0.04 ug; format: functional; settings: in the assay text read “at 1 ug” for “at 0.04 ug”; how it was run: as §2
[40] = biological target: T1, Estrogen receptor (Mus musculus); assay: Anti-estrogenic activity in mouse uterotrophic assay at 0.2 ug as uterus dry weight (mg)/body weight (g) *100; format: functional, tissue-based; settings: in the assay text read “at 5 ug” for “at 0.2 ug”; how it was run: as §2
MDA-MB-231 [41] = assay: Growth inhibition of hormone independent MDA-MB 231 human breast cancer cells at 5x10E-6M
MDA-MB-231 [42] = assay: Inhibition of [3H]thymidine incorporation into hormone independent MDA-MB 231 human breast cancer cells at 5x10E-6M; format: functional; how it was run: as §3
MDA-MB-231 [43] = assay: Inhibition of [3H]-thymidine incorporation into hormone independent MDA-MB 231 human breast cancer cells at 5x10E-6M; format: functional; how it was run: as §3
[44] = biological target: T1, Estrogen receptor (Mus musculus); assay: Percent inhibition in anti-uterotrophic assay in mice at 0.2 ug; format: functional; settings: in the assay text read “at 5 ug” for “at 0.2 ug”; how it was run: as §2

T1 sequence (O08537 whole entry, looked up): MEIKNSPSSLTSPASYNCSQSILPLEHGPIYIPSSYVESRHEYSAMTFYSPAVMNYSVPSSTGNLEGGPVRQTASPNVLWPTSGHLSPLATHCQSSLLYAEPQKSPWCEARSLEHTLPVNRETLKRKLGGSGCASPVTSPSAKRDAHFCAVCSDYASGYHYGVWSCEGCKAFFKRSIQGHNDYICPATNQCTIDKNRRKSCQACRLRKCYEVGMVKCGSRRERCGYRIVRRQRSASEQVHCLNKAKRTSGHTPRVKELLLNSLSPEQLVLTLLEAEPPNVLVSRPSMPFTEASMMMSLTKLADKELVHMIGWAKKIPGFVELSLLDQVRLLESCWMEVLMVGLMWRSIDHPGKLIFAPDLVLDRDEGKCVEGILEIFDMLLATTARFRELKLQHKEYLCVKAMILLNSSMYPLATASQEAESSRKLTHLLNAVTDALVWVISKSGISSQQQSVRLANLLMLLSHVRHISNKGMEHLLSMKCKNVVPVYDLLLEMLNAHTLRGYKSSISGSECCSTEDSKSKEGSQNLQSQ
T1 sequence (P19785 whole entry, looked up): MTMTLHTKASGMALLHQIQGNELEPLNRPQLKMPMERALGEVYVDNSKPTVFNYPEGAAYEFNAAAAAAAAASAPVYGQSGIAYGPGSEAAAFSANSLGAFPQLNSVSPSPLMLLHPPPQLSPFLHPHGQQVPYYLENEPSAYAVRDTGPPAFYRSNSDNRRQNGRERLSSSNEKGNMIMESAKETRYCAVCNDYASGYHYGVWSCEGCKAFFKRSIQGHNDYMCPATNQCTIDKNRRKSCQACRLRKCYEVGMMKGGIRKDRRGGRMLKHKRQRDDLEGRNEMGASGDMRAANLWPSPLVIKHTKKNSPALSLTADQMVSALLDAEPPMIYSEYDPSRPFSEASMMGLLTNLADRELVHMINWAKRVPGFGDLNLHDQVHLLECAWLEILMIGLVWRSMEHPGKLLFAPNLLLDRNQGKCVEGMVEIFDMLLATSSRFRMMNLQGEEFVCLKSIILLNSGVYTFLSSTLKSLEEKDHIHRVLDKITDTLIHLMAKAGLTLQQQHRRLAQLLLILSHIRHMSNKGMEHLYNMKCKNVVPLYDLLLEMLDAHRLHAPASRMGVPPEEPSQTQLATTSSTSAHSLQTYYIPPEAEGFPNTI

Structure (SMILES): CCCn1c(-c2c(Cl)cc(O)cc2Cl)cc2c(Cl)cc(O)cc21
- Complete remission (Rattus norvegicus [1]): 8%
- No. of tumors (Rattus norvegicus [2]): 17
- Progressive tumors (Rattus norvegicus [3]): 23%
- New tumors (Rattus norvegicus [4]): 9
- Change (Rattus norvegicus [5]): 0%
- Partial remission (Rattus norvegicus [6]): 19%
- Static remission (Rattus norvegicus [7]): 50%
- Change (Rattus norvegicus [8]): 57%

Structure (SMILES): Cn1c(-c2c(Cl)cc(O)cc2Cl)cc2c(Cl)cc(O)cc21
- Complete remission (Rattus norvegicus [1]): 19%
- No. of tumors (Rattus norvegicus [2]): 19
- inhibition [9]: 5%
- Effect [10]: 48.5
- Progressive tumors (Rattus norvegicus [3]): 28%
- Cell no./dish x10E3 (MDA-MB-231 [11]): 2.2 cpm/dish x10E3
- Cell no./dish x10E5 (MDA-MB-231 [11]): 4.12
- T/C (MDA-MB-231 [12]): 88%
- New tumors (Rattus norvegicus [4]): 24
- Change (Rattus norvegicus [5]): -2%
- T/C (MDA-MB-231 [13]): 38%
- inhibition [14]: 30%
- Effect [15]: 39.6
- Partial remission (Rattus norvegicus [6]): 28%
- inhibition [16]: -6%
- Effect [17]: 37.7
- inhibition [18]: 24%
- Static remission (Rattus norvegicus [7]): 25%
- Effect [19]: 42.7
- inhibition [20]: 14%
- Effect [21]: 18.2
- Effect [22]: 45.4
- Change (Rattus norvegicus [23]): 24%
- Effect [24]: 16
- Cell no./dish x10E3 (MDA-MB-231 [25]): 36.4 cpm/dish x10E3
- Cell no./dish x10E5 (MDA-MB-231 [25]): 10.12
- T/C (MDA-MB-231 [25]): 95%
- Effect [26]: 40.1
- Effect [27]: 34.4
- Effect [28]: 26
- T/C (MDA-MB-231 [29]): 5%

Structure (SMILES): CCn1c(-c2c(Cl)cc(O)cc2Cl)cc2c(Cl)cc(O)cc21
- T/C (MDA-MB-231 [30]): 88%
- Complete remission (Rattus norvegicus [1]; 2 mg/kg): 43% and 62% and 56%
- No. of tumors (Rattus norvegicus [31]): 20
- No. of tumors (Rattus norvegicus [2]): 22
- inhibition [9]: 2%
- New tumors (Rattus norvegicus [32]): 5
- New tumors (Rattus norvegicus [33]): 15
- Effect [34]: 48.7
- Effect [35]: 19.8
- Cell no./dish x10E3 (MDA-MB-231 [36]): 36.2 cpm/dish x10E3
- Cell no./dish x10E5 (MDA-MB-231 [36]): 9.38
- T/C (MDA-MB-231 [36]): 88%
- Effect [37]: 21.7
- Effect [10]: 48.7
- Progressive tumors (Rattus norvegicus [3]; 2 mg/kg): 24% and 15% and 16%
- No. of tumors (Rattus norvegicus [38]): 22
- Cell no./dish x10E3 (MDA-MB-231 [11]): 6.6 cpm/dish x10E3
- Cell no./dish x10E5 (MDA-MB-231 [11]): 2.71
- T/C (MDA-MB-231 [12]): 98%
- New tumors (Rattus norvegicus [4]): 4
- inhibition [39]: -7%
- Change (Rattus norvegicus [5]; 2 mg/kg): 2% and 1% and 0%
- T/C (MDA-MB-231 [13]): 25%
- Partial remission (Rattus norvegicus [6]; 2 mg/kg): 14% and 15% and 24%
- inhibition [16]: -7%
- Effect [40]: 46.3
- Effect [19]: 39.3
- T/C (MDA-MB-231 [41]): 51%
- inhibition [20]: 25%
- Effect [21]: 22.2
- T/C (MDA-MB-231 [42]): 14%
- [3H]thymidine incorporation (MDA-MB-231 [42]): 5.8 cpm/dish x10E3
- Cell no./dish x10E5 (MDA-MB-231 [43]): 5.44
- Effect [22]: 46.3
- Effect [24]: 21.5
- Cell no./dish x10E3 (MDA-MB-231 [25]): 40.2 cpm/dish x10E3
- Cell no./dish x10E5 (MDA-MB-231 [25]): 11.35
- T/C (MDA-MB-231 [25]): 106%
- Effect [27]: 40.6
- Effect [28]: 45.8
- T/C (MDA-MB-231 [29]): 16%
- inhibition [44]: 2%
